Measurements taken from ChEMBL document CHEMBL3421612, “Identification of an anti-inflammatory derivative with anti-cancer potential: The impact of each of its structural components on inflammatory responses in macrophages and bladder cancer cells” (2015).
Activity calls are given as the source filed them. The rule behind the calls is not given here.

Experiments:
MB49-I [1] = test: (§1) Antiinflammatory activity against mouse MB49-I cells assessed as inhibition of IFN-gamma/TNFalpha-NO production pretreated at 10 uM after 24 hrs by Griess reaction relative to vehicle treated control; type: functional
Method in brief: (§2)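 Cells seeded at 25 × 10³ per well, pretreated 3 h with test agents, washed twice with 10% FBS RPMI-1640, then stimulated 24 h with IFNγ plus TNFα. NO was quantified as nitrite using the Griess reaction (sulfanilic acid diazotization coupled to N-(1-naphthyl)ethylenediamine), absorbance at 548 nm, compared with cytokine-only control cells.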

MB49-I [2] = test: (§3) Antiinflammatory activity against mouse MB49-I cells assessed as inhibition of IFN-gamma/TNFalpha-NO production pretreated at 50 uM after 24 hrs by Griess reaction relative to vehicle treated control; type: functional; method in brief: as §2
[3] = (§4) Antiproliferative activity against mouse MB49-I cells assessed as induction of IFN-gamma/TNFalpha-induced loss of cell viability at 25 uM after 24 hrs by MTT assay relative to control; type: functional
Method in brief: (§5)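 MB49-I cells plated at 5 × 10³ per well and cultured 24 h. Pretreated 3 h with DMSO or compound at 0–50 μM, then incubated 24 h with or without IFNγ plus TNFα. MTT added for 3 h, solubilized overnight in 10% SDS/10 mM HCl, and absorbance read at 580 nm.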

THP-1 [4] = test: Reduction in IFN-gamma-induced STAT1 phosphorylation in human THP1 cells assessed as fold decrease at 10 uM after 30 mins by densitometric analysis relative to vehicle treated control; type: functional; settings: THP-1, 0.5 h
Method in brief: (§6)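 PMA-differentiated THP1 macrophages at 750 × 10³ cells/mL were pretreated 30 min with DMSO or compound at 10 or 50 μM, washed, then harvested immediately or after 30 min of 50 U/mL IFNγ (pSTAT1) or 25 ng/mL IL6 (pSTAT3). Lysates were run on reducing SDS-PAGE and immunoblotted for pSTAT1/pSTAT3, with blots reprobed for total STAT; phosphorylation was expressed as fold induction.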

MB49-I [5] = test: Antiproliferative activity against mouse MB49-I cells assessed as induction of IFN-gamma/TNFalpha-induced loss of cell viability at 10 uM after 24 hrs by MTT assay relative to control; type: functional, cell-based; method in brief: as §5
THP-1 [6] = test: Reduction in IFN-gamma-induced STAT1 phosphorylation in human THP1 cells assessed as fold decrease at 50 uM after 30 mins by densitometric analysis relative to vehicle treated control; type: functional; settings: THP-1, 0.5 h; method in brief: as §6
J774.A1 [7] = test: Reduction in IFN-gamma/TNFalpha-induced NO production in mouse J774A.1 cells pretreated at 10 uM measured for 24 hrs by Griess reaction relative to vehicle treated control; type: functional; method in brief: as §2
THP-1 [8] = test: Reduction in IL6-induced STAT3 phosphorylation in human THP1 cells assessed as fold decrease at 50 uM after 30 mins by densitometric analysis relative to vehicle treated control; type: functional; settings: THP-1, 0.5 h; method in brief: as §6
THP-1 [9] = test: Reduction in IL6-induced STAT3 phosphorylation in human THP1 cells assessed as fold decrease at 10 uM after 30 mins by densitometric analysis relative to vehicle treated control; type: functional; settings: THP-1, 0.5 h; method in brief: as §6
[10] = as §1; type: functional; method in brief: as §2
[11] = Reduction in IFN-gamma-induced MHC2 expression in human THP1 cells assessed as fold decrease pretreated at 10 uM after 48 hrs by flow cytometry relative to vehicle treated control; type: functional, cell-based; settings: THP-1
Method in brief: (§7)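 PMA-differentiated GFP-THP1 macrophages at 750 × 10⁴ cells/mL were pretreated 3 h with DMSO or compound, then left untreated or stimulated 48 h with 50 U/mL IFNγ. Surface CD40 and MHC-II were quantified by flow cytometry as fold change versus resting cells.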

J774.A1 [12] = test: Reduction in IFN-gamma/TNFalpha-induced NO production in mouse J774A.1 cells pretreated at 50 uM measured for 24 hrs by Griess reaction relative to vehicle treated control; type: functional; method in brief: as §2
[13] = (§8) Antiproliferative activity against mouse MB49-I cells assessed as induction of IFN-gamma/TNFalpha-induced loss of cell viability at 37.5 uM after 24 hrs by MTT assay relative to control; type: functional; method in brief: as §5
[14] = Reduction in IFN-gamma-induced CD40 expression in human THP1 cells assessed as fold decrease pretreated at 10 uM after 48 hrs by flow cytometry relative to vehicle treated control; type: functional, cell-based; settings: THP-1; method in brief: as §7
[15] = (§9) Antiproliferative activity against mouse MB49-I cells assessed as induction of IFN-gamma/TNFalpha-induced loss of cell viability at 50 uM after 24 hrs by MTT assay relative to control; type: functional; method in brief: as §5
[16] = as §3; type: functional; method in brief: as §2
MB49-I [17] = test: as §4; type: functional; method in brief: as §5
[18] = Reduction in IFN-gamma-induced MHC2 expression in human THP1 cells assessed as fold decrease pretreated at 25 uM after 48 hrs by flow cytometry relative to vehicle treated control; type: functional, cell-based; settings: THP-1; method in brief: as §7
MB49-I [19] = test: as §8; type: functional; method in brief: as §5
[20] = Reduction in IFN-gamma-induced CD40 expression in human THP1 cells assessed as fold decrease pretreated at 25 uM after 48 hrs by flow cytometry relative to vehicle treated control; type: functional, cell-based; settings: THP-1; method in brief: as §7
MB49-I [21] = test: as §9; type: functional; method in brief: as §5

O=C1C=CC(=O)N1c1ccccc1
inhibition (MB49-I [1]): inactive | inhibition (MB49-I [2]): inactive

O=C(O)c1ccc(N2C(=O)C=CC2=O)cc1
inhibition (MB49-I [1]): inactive | inhibition (MB49-I [2]): inactive

Nc1ccc(C(=O)O)cc1
inhibition (MB49-I [1]): inactive | inhibition (MB49-I [2]): inactive

CC(C)(C)OC(=O)NNC(=O)c1ccccc1
Activity (MB49-I [1]): inactive | Activity (MB49-I [2]): inactive

CC(C)(C)OC(=O)NNC(=O)c1ccc(N2C(=O)C=CC2=O)cc1
inhibition at 25 µM [3]: 19% | inhibition at 10 µM (THP-1 [4]): 38% | Activity (MB49-I [5]): inactive | inhibition at 50 µM (THP-1 [6]): 71% | inhibition at 10 µM (J774.A1 [7]): 46% | inhibition at 50 µM (THP-1 [8]): 85% | inhibition at 10 µM (THP-1 [9]): 64% | inhibition at 10 µM [10]: 40% | inhibition [11]: 49% | inhibition at 50 µM (J774.A1 [12]): 91% | inhibition at 37.5 µM [13]: 45% | inhibition [14]: 87% | inhibition at 50 µM [15]: 50% | inhibition at 50 µM [16]: 81%

O=C(O)/C=C\C(=O)Nc1ccccc1
inhibition (MB49-I [1]): inactive | inhibition (MB49-I [2]): inactive

O=C(O)/C=C\C(=O)Nc1ccc(C(=O)O)cc1
inhibition (MB49-I [1]): inactive | inhibition (MB49-I [2]): inactive

O=C1C=CC(=O)O1
inhibition (MB49-I [1]): inactive | inhibition (MB49-I [2]): inactive

NNC(=O)c1ccc(N2C(=O)C=CC2=O)cc1
inhibition (MB49-I [17]): inactive | inhibition at 10 µM (THP-1 [4]): 16% | Activity (MB49-I [5]): inactive | inhibition at 50 µM (THP-1 [6]): 66% | inhibition at 10 µM (J774.A1 [7]): 24% | inhibition at 50 µM (THP-1 [8]): 38% | inhibition at 10 µM (THP-1 [9]): 15% | inhibition at 10 µM [10]: 21% | inhibition [18]: 23% | inhibition at 50 µM (J774.A1 [12]): 69% | inhibition (MB49-I [19]): inactive | inhibition [20]: 43% | inhibition (MB49-I [21]): inactive | inhibition at 50 µM [16]: 72%
